Non-standard residues stand in square brackets, D forms with d. Residues, ends and D or L forms follow the SMILES beside them. Ahp(7-SS(2-pyridyl)) = N[C@@H](CCCCCSSc1ccccn1)C(=O)O; Aib = CC(C)(N)C(=O)O
Columns and labels:
Homo sapiens = species on record: Homo sapiens; test: Selectivity for human HDAC4 over human HDAC1
Outline: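 Selectivity calculated from IC50 values against FLAG-tagged human HDAC4 and HDAC1, each transiently expressed in 293T cells, anti-FLAG immunopurified and FLAG-peptide eluted. Ac-KGLGK(Ac)-MCA substrate, pH 8.0 Tris buffer with 0.1 mM DTT, 37 °C 30 min. Trypsin development, then AMC fluorescence read.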

Histone deacetylase 4 = Histone deacetylase 4 (Homo sapiens, UniProt P56524); test: Inhibition of human HDAC4 expressed in 293T cells; format: cell-based
[1] = target: T1, Protein deacetylase HDAC6 (Mus musculus, UniProt Q9Z2V5); test: Inhibition of mouse HDAC6 expressed in 293T cells; format: cell-based
T1 sequence (Q9Z2V5 whole entry): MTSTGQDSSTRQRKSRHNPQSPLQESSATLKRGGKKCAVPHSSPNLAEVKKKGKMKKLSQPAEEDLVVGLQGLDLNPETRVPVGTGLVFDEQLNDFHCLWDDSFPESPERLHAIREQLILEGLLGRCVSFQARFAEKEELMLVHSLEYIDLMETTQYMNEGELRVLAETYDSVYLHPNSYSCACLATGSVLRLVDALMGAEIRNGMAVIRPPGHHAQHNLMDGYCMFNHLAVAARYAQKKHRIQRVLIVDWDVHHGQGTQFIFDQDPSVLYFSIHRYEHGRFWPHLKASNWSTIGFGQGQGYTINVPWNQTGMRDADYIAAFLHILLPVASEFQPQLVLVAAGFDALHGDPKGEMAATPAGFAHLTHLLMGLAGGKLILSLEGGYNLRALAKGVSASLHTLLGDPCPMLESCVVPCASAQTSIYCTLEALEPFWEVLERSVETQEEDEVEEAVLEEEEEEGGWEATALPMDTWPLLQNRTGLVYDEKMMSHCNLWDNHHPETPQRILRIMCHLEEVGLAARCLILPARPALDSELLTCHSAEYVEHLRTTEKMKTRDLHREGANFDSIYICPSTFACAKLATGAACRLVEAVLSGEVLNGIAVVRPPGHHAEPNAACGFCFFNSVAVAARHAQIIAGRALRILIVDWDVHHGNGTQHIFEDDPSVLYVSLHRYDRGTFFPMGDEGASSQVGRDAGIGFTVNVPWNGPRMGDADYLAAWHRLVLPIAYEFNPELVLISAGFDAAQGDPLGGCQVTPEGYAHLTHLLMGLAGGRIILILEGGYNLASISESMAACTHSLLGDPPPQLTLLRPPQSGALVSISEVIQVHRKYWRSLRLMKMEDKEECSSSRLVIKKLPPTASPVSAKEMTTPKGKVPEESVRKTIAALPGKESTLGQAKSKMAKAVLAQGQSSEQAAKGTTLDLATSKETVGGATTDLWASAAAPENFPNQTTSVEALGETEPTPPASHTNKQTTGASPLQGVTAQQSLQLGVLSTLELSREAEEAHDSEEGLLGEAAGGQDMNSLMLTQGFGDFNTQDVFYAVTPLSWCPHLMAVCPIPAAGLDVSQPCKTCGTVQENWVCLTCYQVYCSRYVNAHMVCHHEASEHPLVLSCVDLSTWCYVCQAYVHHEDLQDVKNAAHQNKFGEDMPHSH

[2] = Induction of wild-type p21 promoter activation in mink Mv1Lu cells after 18 hrs by luciferase assay relative to basal level; format: functional, Neovison vison
Outline: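 Stable Mv1Lu clone (MFLL-9) carrying p21 promoter (2.4 kb genomic fragment)–luciferase reporter, G418-selected. Cells (1 × 10^5) plated 6 h, then exposed 18 h to various drug concentrations. Luciferase activity of lysates measured by luminometer, normalized to lysate protein; concentration giving 10-fold induction over basal level reported as EC1000.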

Histone deacetylase 1 = Histone deacetylase 1 (Homo sapiens, UniProt Q13547); test: Inhibition of human HDAC1 expressed in 293T cells; format: cell-based
Sequence of Histone deacetylase 1 (Q13547 whole entry): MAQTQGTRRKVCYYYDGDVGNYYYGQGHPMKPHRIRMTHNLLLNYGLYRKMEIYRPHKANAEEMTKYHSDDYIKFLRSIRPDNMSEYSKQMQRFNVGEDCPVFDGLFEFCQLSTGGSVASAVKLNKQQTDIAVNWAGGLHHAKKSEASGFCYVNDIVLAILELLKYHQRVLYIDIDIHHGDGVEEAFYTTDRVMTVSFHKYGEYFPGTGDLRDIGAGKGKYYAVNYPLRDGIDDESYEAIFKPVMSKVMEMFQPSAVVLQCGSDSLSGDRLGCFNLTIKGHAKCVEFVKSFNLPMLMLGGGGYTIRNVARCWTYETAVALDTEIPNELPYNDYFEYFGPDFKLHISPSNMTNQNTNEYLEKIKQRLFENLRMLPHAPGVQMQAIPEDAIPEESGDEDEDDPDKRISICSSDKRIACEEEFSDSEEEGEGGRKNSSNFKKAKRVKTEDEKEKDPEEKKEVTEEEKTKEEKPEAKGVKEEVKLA

Sequence of Histone deacetylase 4 (P56524 whole entry): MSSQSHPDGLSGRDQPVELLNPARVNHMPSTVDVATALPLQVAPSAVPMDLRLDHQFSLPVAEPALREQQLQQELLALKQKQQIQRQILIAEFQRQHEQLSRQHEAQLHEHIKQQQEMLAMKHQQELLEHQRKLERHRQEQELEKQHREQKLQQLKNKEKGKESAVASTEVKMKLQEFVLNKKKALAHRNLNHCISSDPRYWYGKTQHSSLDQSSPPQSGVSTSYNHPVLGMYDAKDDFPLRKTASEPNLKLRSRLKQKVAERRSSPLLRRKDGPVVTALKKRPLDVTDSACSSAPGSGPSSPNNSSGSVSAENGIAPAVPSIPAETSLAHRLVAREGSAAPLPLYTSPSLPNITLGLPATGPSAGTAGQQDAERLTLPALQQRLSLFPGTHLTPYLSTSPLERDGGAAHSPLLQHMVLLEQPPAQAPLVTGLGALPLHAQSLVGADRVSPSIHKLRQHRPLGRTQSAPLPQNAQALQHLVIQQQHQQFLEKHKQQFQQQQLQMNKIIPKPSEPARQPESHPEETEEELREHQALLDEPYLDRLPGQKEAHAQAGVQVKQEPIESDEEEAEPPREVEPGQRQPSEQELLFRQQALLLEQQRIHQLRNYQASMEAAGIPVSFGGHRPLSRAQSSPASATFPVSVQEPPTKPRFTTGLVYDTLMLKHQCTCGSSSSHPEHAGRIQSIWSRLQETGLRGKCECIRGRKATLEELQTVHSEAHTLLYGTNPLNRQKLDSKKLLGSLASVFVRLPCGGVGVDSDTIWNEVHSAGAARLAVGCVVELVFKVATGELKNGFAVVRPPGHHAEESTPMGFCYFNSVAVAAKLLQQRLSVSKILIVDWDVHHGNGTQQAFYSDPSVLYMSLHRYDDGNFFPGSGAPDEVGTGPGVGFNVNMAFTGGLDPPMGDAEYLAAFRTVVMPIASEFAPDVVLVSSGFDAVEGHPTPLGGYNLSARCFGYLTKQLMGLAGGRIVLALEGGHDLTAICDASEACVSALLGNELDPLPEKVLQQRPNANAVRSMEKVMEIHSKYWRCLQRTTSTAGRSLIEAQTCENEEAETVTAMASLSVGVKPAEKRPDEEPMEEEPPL

| Ratio IC50 (Homo sapiens) | IC50 (Histone deacetylase 4) | IC50 [1] | IC50 (Histone deacetylase 1) | Compound | EC1000 [2] |
| --- | --- | --- | --- | --- | --- |
| 1.1 |  |  |  | C[C@H]1CN2Cc3ccccc3C[C@@H]2C(=O)N[C@@H](CCCCCSSc2ccccn2)C(=O)NC(C)(C)C(=O)N1 |  |
| 2 | 1.6 nM | 24 nM | 3.2 nM | CC1(C)NC(=O)[C@H](CCCCCSSc2ccccn2)NC(=O)[C@H]2CCCN2C(=O)[C@H](COCc2ccccc2)NC1=O | 72 nM |
| 1.2 | 1.6 nM | 8.8 nM | 2 nM | C[C@@H]1NC(=O)C2(Cc3ccccc3C2)NC(=O)[C@H](CCCCCSSc2ccccn2)NC(=O)[C@H]2CCCN2C1=O | 140 nM |
| 2.1 | 1.8 nM | 40 nM | 3.9 nM | CC1(C)NC(=O)[C@H](CCCCCSSc2ccccn2)NC(=O)[C@H]2CCCN2C(=O)[C@H](Cc2ccccc2)NC1=O (cyclo([Aib]F[dP][Ahp(7-SS(2-pyridyl))])) | 45 nM |
| 1.8 | 5.2 nM | 43 nM | 9.4 nM | C[C@@H]1NC(=O)C(C)(C)NC(=O)[C@H](CCCCCSSc2ccccn2)NC(=O)[C@H]2CCCN2C1=O | 750 nM |
|  | 4.2 nM | 29 nM | 4.7 nM | C[C@@H]1NC(=O)C(C)(C)NC(=O)[C@H](CCCCCSSc2ccccn2)NC(=O)[C@H]2Cc3ccccc3CN2C1=O [listing 1 of 2 here] |  |
| 1.9 | 2.7 nM | 43 nM | 5.3 nM | CC1(C)NC(=O)[C@H](CCCCCSSc2ccccn2)NC(=O)[C@H]2CCCN2C(=O)[C@H](CCCc2ccccc2)NC1=O | 110 nM |
| 1.5 | 56 nM | 86 nM | 88 nM | CC1(C)NC(=O)[C@H](CCCCCSSc2ccccn2)NC(=O)[C@H]2CCCN2C(=O)[C@H](c2ccccc2)NC1=O | 7400 nM |
| 1.1 | 2.4 nM | 12 nM | 2.7 nM | C[C@@H]1NC(=O)[C@@]2(CCc3ccccc32)NC(=O)[C@H](CCCCCSSc2ccccn2)NC(=O)[C@H]2CCCN2C1=O | 55 nM |
| 2.4 | 70 nM | 71 nM | 170 nM | C[C@@H]1NC(=O)[C@@](C)(Cc2ccccc2)NC(=O)[C@H](CCCCCSSc2ccccn2)NC(=O)[C@H]2CCCN2C1=O | 25600 nM |
| 1.9 | 3.2 nM | 36 nM | 6.2 nM | CC1(C)NC(=O)[C@H](CCCCCSSc2ccccn2)NC(=O)[C@H]2CCCN2C(=O)[C@H](CCc2ccccc2)NC1=O | 320 nM |
|  |  |  |  | C[C@@H]1NC(=O)C(C)(C)NC(=O)[C@H](CCCCCSSc2ccccn2)NC(=O)[C@H]2Cc3ccccc3CN2C1=O [listing 2 of 2 here] | 200 nM |
| 1.6 | 4 nM | 26 nM | 6.4 nM | CC1(C)NC(=O)[C@H](CCCCCSSc2ccccn2)NC(=O)[C@H]2CCCN2C(=O)[C@H](CO)NC1=O | 580 nM |
| 1.6 | 2.2 nM | 56 nM | 3.7 nM | C[C@@H]1NC(=O)[C@](C)(Cc2ccccc2)NC(=O)[C@H](CCCCCSSc2ccccn2)NC(=O)[C@H]2CCCN2C1=O | 550 nM |
| 1.4 | 25 nM | 33 nM | 36 nM | C[C@@H]1NC(=O)[C@]2(CCc3ccccc32)NC(=O)[C@H](CCCCCSSc2ccccn2)NC(=O)[C@H]2CCCN2C1=O | 2000 nM |

Reference: ChEMBL document CHEMBL1140506, “Molecular design of histone deacetylase inhibitors by aromatic ring shifting in chlamydocin framework” (Bioorg Med Chem, 2007)
